Data taken from ChEMBL document CHEMBL4411280, “Synthesis, structure activity relationship and in vitro anti-influenza virus activity of novel polyphenol-pentacyclic triterpene conjugates” (Eur J Med Chem, 2019).
The source made the active and inactive calls. The calls are words filed in the database; no cut-off is given here.

Legend:
[1] = Cytotoxicity against MDCK cells after 40 hrs by CellTiter-Glo assay; assay type: cell-based, Canis lupus familiaris; details: dog
Summary of the method: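 MDCK cells grown overnight in medium with 1% FBS, then exposed to increasing compound concentrations for 40 h. Viability measured by CellTiter-Glo luminescence, and CC50 derived from it.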

[2] = tested on: Influenza A virus; test: Antiviral activity against Influenza A virus A/WSN/33/H1N1 infected in MDCK cells assessed as reduction in virus-induced cytopathic effect at 50 uM after 40 hrs by CellTiter-Glo assay; assay type: functional, organism-based
Summary of the method: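 Single-concentration screen at 50 μM final. MDCK cells infected with A/WSN/33 (H1N1) at MOI 0.1 in DMEM/1% FBS with TPCK-trypsin for 40 h, viability by CellTiter-Glo. 0.5% DMSO final as negative control, oseltamivir as positive control. Triplicate experiments, standard deviations shown.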

[3] = tested on: Influenza A virus; test: Antiviral activity against Influenza A virus A/WSN/33/H1N1 infected in MDCK cells assessed as reduction in virus-induced cytopathic effect after 40 hrs by CellTiter-Glo assay; assay type: functional, organism-based; details: A/WSN/33/H1N1, MDCK
Summary of the method: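 MDCK cells seeded overnight, infected with influenza A/WSN/33 (H1N1) at MOI 0.1. Kept in DMEM with 1% FBS, test compound, TPCK-treated trypsin and 1% final DMSO for 40 h. Cell viability read by CellTiter-Glo luminescence. IC50 taken from dose-response.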

[4] = tested on: MDCK; test: Cytotoxicity against MDCK cells at 50 uM after 40 hrs by CellTiter-Glo assay; assay type: cell-based, Canis lupus familiaris; details: dog
Summary of the method: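 Single-concentration toxicity screen at 50 μM final on MDCK cells for 40 h, read by CellTiter-Glo. 0.5% DMSO final as negative control. Triplicate experiments, standard deviations shown.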

Compound	Activity [4]	also measured
C=C(C)[C@@H]1CC[C@]2(C(=O)NCCNC(=O)/C=C/c3ccc(O)cc3)CC[C@]3(C)[C@H](CC[C@@H]4[C@@]5(C)CC[C@H](O)C(C)(C)[C@@H]5CC[C@]43C)[C@@H]12	Non-Toxic	CC50 at 40 h [1]: > 100 µM; Activity [2]: Active; IC50 [3]: 15.7 µM
CC1(C)CC[C@]2(C(=O)NCCNC(=O)c3cc(OCc4ccccc4)cc(OCc4ccccc4)c3)CC[C@]3(C)C(=CC[C@@H]4[C@@]5(C)CC[C@H](O)C(C)(C)[C@@H]5CC[C@]43C)[C@@H]2C1	Non-Toxic	–
C[C@H]1[C@H](C)CC[C@]2(C(=O)NCCNC(=O)c3cc(OCc4ccccc4)c(OCc4ccccc4)c(OCc4ccccc4)c3)CC[C@]3(C)C(=CC[C@@H]4[C@@]5(C)CC[C@H](O)C(C)(C)[C@@H]5CC[C@]43C)[C@H]12	Non-Toxic	CC50 at 40 h [1]: > 100 µM; Activity [2]: Active; IC50 [3]: 32.9 µM
CC1(C)CC[C@]2(C(=O)NCCNC(=O)c3ccc(OCc4ccccc4)cc3)CC[C@]3(C)C(=CC[C@@H]4[C@@]5(C)CC[C@H](O)C(C)(C)[C@@H]5CC[C@]43C)[C@@H]2C1	Non-Toxic	–
CC1(C)CC[C@]2(C(=O)NCCNC(=O)c3cc(O)cc(O)c3)CC[C@]3(C)C(=CC[C@@H]4[C@@]5(C)CC[C@H](O)C(C)(C)[C@@H]5CC[C@]43C)[C@@H]2C1	Toxic	–
C=C(C)[C@@H]1CC[C@]2(C(=O)NCCNC(=O)c3cc(O)cc(O)c3)CC[C@]3(C)[C@H](CC[C@@H]4[C@@]5(C)CC[C@H](O)C(C)(C)[C@@H]5CC[C@]43C)[C@@H]12	Toxic	–
C[C@H]1[C@H](C)CC[C@]2(C(=O)NCCNC(=O)c3ccc(O)cc3)CC[C@]3(C)C(=CC[C@@H]4[C@@]5(C)CC[C@H](O)C(C)(C)[C@@H]5CC[C@]43C)[C@H]12	Toxic	–
CC1(C)CC[C@]2(C(=O)NCCNC(=O)/C=C/c3ccc(O)cc3)[C@H](O)C[C@]3(C)C(=CC[C@@H]4[C@@]5(C)CC[C@H](O)C(C)(C)[C@@H]5CC[C@]43C)[C@@H]2C1	Non-Toxic	–
C[C@H]1[C@H](C)CC[C@]2(C(=O)NCCNC(=O)c3cc(O)c(O)c(O)c3)CC[C@]3(C)C(=CC[C@@H]4[C@@]5(C)CC[C@H](O)C(C)(C)[C@@H]5CC[C@]43C)[C@H]12	Toxic	–
C=C(C)[C@@H]1CC[C@]2(C(=O)NCCNC(=O)c3cc(OCc4ccccc4)cc(OCc4ccccc4)c3)CC[C@]3(C)[C@H](CC[C@@H]4[C@@]5(C)CC[C@H](O)C(C)(C)[C@@H]5CC[C@]43C)[C@@H]12	Non-Toxic	–
C[C@H]1[C@H](C)CC[C@]2(C(=O)NCCNC(=O)c3cc(O)cc(O)c3)CC[C@]3(C)C(=CC[C@@H]4[C@@]5(C)CC[C@H](O)C(C)(C)[C@@H]5CC[C@]43C)[C@H]12	Toxic	–
CC1(C)CC[C@]2(C(=O)NCCNC(=O)c3cc(OCc4ccccc4)c(OCc4ccccc4)c(OCc4ccccc4)c3)[C@H](O)C[C@]3(C)C(=CC[C@@H]4[C@@]5(C)CC[C@H](O)C(C)(C)[C@@H]5CC[C@]43C)[C@@H]2C1	Non-Toxic	Activity [2]: Active
CC1(C)CC[C@]2(C(=O)NCCNC(=O)c3cc(O)c(O)c(O)c3)[C@H](O)C[C@]3(C)C(=CC[C@@H]4[C@@]5(C)CC[C@H](O)C(C)(C)[C@@H]5CC[C@]43C)[C@@H]2C1	Toxic	–
CC1(C)CC[C@]2(C(=O)NCCNC(=O)c3ccc(OCc4ccccc4)cc3)[C@H](O)C[C@]3(C)C(=CC[C@@H]4[C@@]5(C)CC[C@H](O)C(C)(C)[C@@H]5CC[C@]43C)[C@@H]2C1	Non-Toxic	–
C=C(C)[C@@H]1CC[C@]2(C(=O)NCCNC(=O)c3ccc(O)cc3O)CC[C@]3(C)[C@H](CC[C@@H]4[C@@]5(C)CC[C@H](O)C(C)(C)[C@@H]5CC[C@]43C)[C@@H]12	Toxic	–
C=C(C)[C@@H]1CC[C@]2(C(=O)NCCNC(=O)c3ccc(OCc4ccccc4)cc3)CC[C@]3(C)[C@H](CC[C@@H]4[C@@]5(C)CC[C@H](O)C(C)(C)[C@@H]5CC[C@]43C)[C@@H]12	Non-Toxic	–
CC1(C)CC[C@]2(C(=O)NCCNC(=O)/C=C/c3ccccc3)[C@H](O)C[C@]3(C)C(=CC[C@@H]4[C@@]5(C)CC[C@H](O)C(C)(C)[C@@H]5CC[C@]43C)[C@@H]2C1	Toxic	–
C=C(C)[C@@H]1CC[C@]2(C(=O)NCCNC(=O)c3ccccc3O)CC[C@]3(C)[C@H](CC[C@@H]4[C@@]5(C)CC[C@H](O)C(C)(C)[C@@H]5CC[C@]43C)[C@@H]12	Non-Toxic	CC50 at 40 h [1]: > 100 µM; Activity [2]: Active; IC50 [3]: 9.55 µM
CC1(C)CC[C@]2(C(=O)NCCNC(=O)c3ccc(O)cc3)CC[C@]3(C)C(=CC[C@@H]4[C@@]5(C)CC[C@H](O)C(C)(C)[C@@H]5CC[C@]43C)[C@@H]2C1	Non-Toxic	–

Compound	Activity [4]	also measured
C[C@H]1[C@H](C)CC[C@]2(C(=O)NCCNC(=O)c3ccc(O)cc3O)CC[C@]3(C)C(=CC[C@@H]4[C@@]5(C)CC[C@H](O)C(C)(C)[C@@H]5CC[C@]43C)[C@H]12	Toxic	–
C[C@H]1[C@H](C)CC[C@]2(C(=O)NCCNC(=O)/C=C/c3ccc(O)cc3)CC[C@]3(C)C(=CC[C@@H]4[C@@]5(C)CC[C@H](O)C(C)(C)[C@@H]5CC[C@]43C)[C@H]12	Non-Toxic	–
CC1(C)CC[C@]2(C(=O)NCCNC(=O)c3cc(OCc4ccccc4)cc(OCc4ccccc4)c3)[C@H](O)C[C@]3(C)C(=CC[C@@H]4[C@@]5(C)CC[C@H](O)C(C)(C)[C@@H]5CC[C@]43C)[C@@H]2C1	Non-Toxic	–
CC1(C)CC[C@]2(C(=O)NCCNC(=O)/C=C/c3ccccc3)CC[C@]3(C)C(=CC[C@@H]4[C@@]5(C)CC[C@H](O)C(C)(C)[C@@H]5CC[C@]43C)[C@@H]2C1	Toxic	–
C[C@H]1[C@H](C)CC[C@]2(C(=O)NCCNC(=O)c3cc(OCc4ccccc4)cc(OCc4ccccc4)c3)CC[C@]3(C)C(=CC[C@@H]4[C@@]5(C)CC[C@H](O)C(C)(C)[C@@H]5CC[C@]43C)[C@H]12	Non-Toxic	–
C=C(C)[C@@H]1CC[C@]2(C(=O)NCCNC(=O)c3ccc(O)cc3)CC[C@]3(C)[C@H](CC[C@@H]4[C@@]5(C)CC[C@H](O)C(C)(C)[C@@H]5CC[C@]43C)[C@@H]12	Toxic	–
CC1(C)CC[C@]2(C(=O)NCCNC(=O)/C=C/c3ccc(O)cc3)CC[C@]3(C)C(=CC[C@@H]4[C@@]5(C)CC[C@H](O)C(C)(C)[C@@H]5CC[C@]43C)[C@@H]2C1	Non-Toxic	–
CC1(C)CC[C@]2(C(=O)NCCNC(=O)c3ccc(O)cc3)[C@H](O)C[C@]3(C)C(=CC[C@@H]4[C@@]5(C)CC[C@H](O)C(C)(C)[C@@H]5CC[C@]43C)[C@@H]2C1	Toxic	–
CC1(C)CC[C@]2(C(=O)NCCNC(=O)c3cc(O)c(O)c(O)c3)CC[C@]3(C)C(=CC[C@@H]4[C@@]5(C)CC[C@H](O)C(C)(C)[C@@H]5CC[C@]43C)[C@@H]2C1	Toxic	–
C=C(C)[C@@H]1CC[C@]2(C(=O)NCCNC(=O)c3cc(OCc4ccccc4)c(OCc4ccccc4)c(OCc4ccccc4)c3)CC[C@]3(C)[C@H](CC[C@@H]4[C@@]5(C)CC[C@H](O)C(C)(C)[C@@H]5CC[C@]43C)[C@@H]12	Non-Toxic	–
C=C(C)[C@@H]1CC[C@]2(C(=O)NCCNC(=O)/C=C/c3ccccc3)CC[C@]3(C)[C@H](CC[C@@H]4[C@@]5(C)CC[C@H](O)C(C)(C)[C@@H]5CC[C@]43C)[C@@H]12	Non-Toxic	–
CC1(C)CC[C@]2(C(=O)NCCNC(=O)c3cc(OCc4ccccc4)c(OCc4ccccc4)c(OCc4ccccc4)c3)CC[C@]3(C)C(=CC[C@@H]4[C@@]5(C)CC[C@H](O)C(C)(C)[C@@H]5CC[C@]43C)[C@@H]2C1	Non-Toxic	Activity [2]: Active
CC1(C)CC[C@]2(C(=O)NCCNC(=O)c3cc(O)cc(O)c3)[C@H](O)C[C@]3(C)C(=CC[C@@H]4[C@@]5(C)CC[C@H](O)C(C)(C)[C@@H]5CC[C@]43C)[C@@H]2C1	Toxic	–
CCOC(=O)C1=C[C@@H](OC(CC)CC)[C@H](NC(C)=O)[C@@H](N)C1 [OSELTAMIVIR]	–	CC50 at 40 h [1]: > 200 µM; IC50 [3]: 16.5 µM
C[C@H]1[C@H](C)CC[C@]2(C(=O)NCCNC(=O)c3ccc(OCc4ccccc4)cc3)CC[C@]3(C)C(=CC[C@@H]4[C@@]5(C)CC[C@H](O)C(C)(C)[C@@H]5CC[C@]43C)[C@H]12	Non-Toxic	–
CC1(C)CC[C@]2(C(=O)NCCNC(=O)c3ccc(O)cc3O)CC[C@]3(C)C(=CC[C@@H]4[C@@]5(C)CC[C@H](O)C(C)(C)[C@@H]5CC[C@]43C)[C@@H]2C1	Toxic	–
CC1(C)CC[C@]2(C(=O)NCCNC(=O)c3ccc(O)cc3O)[C@H](O)C[C@]3(C)C(=CC[C@@H]4[C@@]5(C)CC[C@H](O)C(C)(C)[C@@H]5CC[C@]43C)[C@@H]2C1	Toxic	–
C=C(C)[C@@H]1CC[C@]2(C(=O)NCCNC(=O)c3cc(O)c(O)c(O)c3)CC[C@]3(C)[C@H](CC[C@@H]4[C@@]5(C)CC[C@H](O)C(C)(C)[C@@H]5CC[C@]43C)[C@@H]12	Toxic	Activity [2]: Active
